According to article PMC8592089 (SLAS discovery : advancing life sciences R & D, 2020):
“Also recorded” adds a separate entry of the source. Like-named read-outs stand apart in the source and are kept apart here.

T1: PABPN1 (Homo sapiens, UniProt Q86U42)
T1 sequence (Q86U42 1-306): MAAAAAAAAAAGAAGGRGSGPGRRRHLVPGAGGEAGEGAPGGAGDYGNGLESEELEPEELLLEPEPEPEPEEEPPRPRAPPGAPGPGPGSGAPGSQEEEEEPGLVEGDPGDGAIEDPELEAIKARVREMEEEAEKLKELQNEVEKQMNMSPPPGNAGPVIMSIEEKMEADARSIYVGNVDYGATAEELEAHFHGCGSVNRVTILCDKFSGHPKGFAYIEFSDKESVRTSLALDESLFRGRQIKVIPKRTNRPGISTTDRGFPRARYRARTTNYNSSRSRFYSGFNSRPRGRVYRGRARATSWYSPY

T2: MSUT2 ZF (zinc finger domain) (UniProt Q6PJT7 595-719)
T2 sequence: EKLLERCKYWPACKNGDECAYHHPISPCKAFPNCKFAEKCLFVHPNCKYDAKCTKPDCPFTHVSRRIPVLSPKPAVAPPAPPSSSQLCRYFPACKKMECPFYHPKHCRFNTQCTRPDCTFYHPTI

T3: PABPN1 (UniProt Q86U42 1-306)
T3 sequence: T1 sequence (Q86U42 1-306)


How the values were obtained:
MSUT2 [1] = assay: Fluorescence polarization orthogonal assay, FAM-poly; format: binding
Outline: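 GST-MSUT2 zinc finger (E. coli BL21(DE3), glutathione-purified) at 125 nM was mixed with 10 nM FAM-poly(A) RNA in PBS, and compound was added. Incubation was 20 min at room temperature, protected from light. Read at ex 485/20, em 528/20; buffer-only background was subtracted and polarization calculated as (F∥−F⊥)/(F∥+F⊥). A parallel run included DTT. N=3 without DTT, N=2 with DTT.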

PABPN1 [2] = target: T1, PABPN1; assay: AlphaScreen specificity counterscreen against PABPN1; format: binding; settings: AlphaScreen IC50 MSUT2 compared with PABPN1, in words
Outline: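 GST-tagged PABPN1 and MSUT2 zinc-finger construct were expressed in E. coli BL21(DE3) and purified on glutathione-sepharose. AlphaScreen was run in AlphaLISA universal buffer plus 100 mM NaCl with donor beads (10 μg/mL), 250 nM biotinylated poly(A) RNA and 250 nM GST-MSUT2. Compound was pin-added, incubated 30 min at RT in the dark, then acceptor beads were added for 60 min. IC50 was from a four-parameter fit, N=3.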

HEK-293 cells = assay: Cytotoxicity screen, CellTiter-Glo cell viability; format: cell-based, human; settings: HEK cell model, in words
MSUT2 [3] = settings: read-out: Kd of MSUT2 for poly(A); cited from earlier work
[4] = target: T2, MSUT2 ZF (zinc finger domain); assay: competition
PABPN1 [5] = target: T3, PABPN1; assay: competition
[6] = read-out: IC50 (FP = FP assay), without DTT, 125 nM MSUT2, 10 nM FAM-RNA
[7] = read-out: IC50 (FP+DTT = FP in the presence of reducing agent DTT), with DTT

Molecule | IC50 (MSUT2 [1]; [6]) [nM] | IC50 (MSUT2 [1]; [7]) [nM] | Specificity for MSUT2 versus PABPN1 (PABPN1 [2]) | Effect on cell viability (toxicity) (HEK-293 cells) | further results
O=C1C(Cl)=C(Cl)C(=O)c2c(O)ccc(O)c21 [2,3-Dichloro-5,8-dihydroxynapthoquinone, 2,3-dichloro-5,8-dihydroxynapthoquinone] | 1320 | 1560 | low specificity for MSUT2 |  | 
O=C(O)C1=CC(=C(c2ccc(O)c(C(=O)O)c2)c2ccc(O)c(C(=O)O)c2)C=CC1=O [Aurin tricarboxylic acid, aurin tricarboxylic acid] | 7110 | 7190 | nonspecifically inhibited MSUT2 | relatively high toxicity at high concentrations | 
O=S(=O)(O)c1cc(N=C=S)ccc1C=Cc1ccc(N=C=S)cc1S(=O)(=O)O [DIDS, 4,4′-diisothiocyanostilbene-2,2′-sulfonic acid] | 6320 | 6020 | low specificity for MSUT2; also recorded: twofold reduction in potency against PABPN1 | relatively nontoxic at all doses tested | 
O=c1c2ccccc2[se]n1-c1ccccc1 [ebselen] |  |  |  |  | Inhibitory effect in FP assay in the presence of DTT (MSUT2 [1]; with reducing agent DTT): abolished the inhibitory effect
poly(A) |  |  |  |  | Kd (MSUT2 [3]): 60 ± 15 nM
AAAAAAAAAAAAAAA (ssRNA) [unlabeled poly(A) 15-mer] |  |  |  |  | IC50 [4]: 198 nM; IC50 (PABPN1 [5]): 803 nM
